Compound activity deposited in PubChem BioAssay by Sanford-Burnham Center for Chemical Genomics.
This is a sample that favours compounds with a hit; in the whole collection about 2.5% have one here.
SENP8 block-1: inhibitors of human SENP8 protease; recombinant SENP8, Nedd8 substrate fluorescence; 360,000 tested, 0.64% active; inhibition, % at 20 µM; in the data active means inhibition mostly above about 40%, no sharp cut-off; inactive means mostly below about 27%
SENP7 inh: SENP7 protease inhibition. recombinant SENP7, Z-RLRGG-aminoluciferin luminescence, 40 min. 330,000 tested, 1.5% active. Q9BQF6. inhibition, % at 5 µM;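 active means inhibition above about 50% at the single test dose, limit read from the data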;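 further: plate controls were DMSO with enzyme for no effect and no enzyme buffer wells for full effect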
SENP6 block: SENP6 protease inhibition; 330,000 tested, 1.8% active; Q9GZR1; inhibition, % at 10 µM; Recombinant SENP6 catalytic domain, aminoluciferin luminescence;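 active means inhibition above about 50% at the single tested dose, limit read from the data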;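 further: plate controls were DMSO wells with enzyme for no effect and DMSO wells lacking enzyme for full effect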
Target sequence (Q9GZR1 628-1112 limits assumed): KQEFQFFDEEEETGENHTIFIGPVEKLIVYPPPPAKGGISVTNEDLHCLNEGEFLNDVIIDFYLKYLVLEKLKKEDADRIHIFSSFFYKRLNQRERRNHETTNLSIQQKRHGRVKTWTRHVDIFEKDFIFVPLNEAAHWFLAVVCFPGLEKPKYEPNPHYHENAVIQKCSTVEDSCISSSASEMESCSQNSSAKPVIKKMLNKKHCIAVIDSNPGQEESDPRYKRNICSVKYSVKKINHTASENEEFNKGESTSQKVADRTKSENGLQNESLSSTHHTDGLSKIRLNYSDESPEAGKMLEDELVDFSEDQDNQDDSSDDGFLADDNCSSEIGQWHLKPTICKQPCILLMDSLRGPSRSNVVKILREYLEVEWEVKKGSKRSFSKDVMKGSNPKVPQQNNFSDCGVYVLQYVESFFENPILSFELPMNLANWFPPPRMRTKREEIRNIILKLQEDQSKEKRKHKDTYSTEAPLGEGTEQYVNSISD
SENP8 block-2: inhibitors of human SENP8 protease | inhibition, % at 10 µM | 330,000 tested, 1.2% active | purified SENP8, Z-RLRGG-aminoluciferin cleavage, luminescence | AID 2540; in the data active means inhibition above about 50%
SENP1 FRET inh: inhibitors of human SENP1 SUMO protease catalytic domain. Q9P0U3. recombinant SENP1 catalytic domain, CyPet-SUMO1-YPet FRET cleavage. inhibition, % at 10 µM. 360,000 tested, 0.21% active;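 active means inhibition at least 30% at 10 µM, raw YFP signal under a set limit, fluorescence ratio 0.5 to 1.5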;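 further: 0% = enzyme with DMSO and 100% = no enzyme wells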
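system = hSENP1 catalytic domain, recombinant | reagent = SFCypet-SUMO1-SFYpet substrate at 25 nM | doses = one dose per compound, 10 µM, 0.5% DMSO | incubation = enzyme reaction for 50 min at room temperature, dark | measured by = FRET, CFP and YFP emission | controls = no-enzyme low, enzyme-DMSO high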
SENP8 confirm: human SENP8 inhibition, confirmed; inhibition, % at 12.5 µM; shares compounds with SENP7 inh; AID 488912; Recombinant SENP8, Z-RLRGG-aminoluciferin luminescence, 60 min; 6,200 tested, 40% active;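 active means mean inhibition across replicates above about 50%, limit read from the data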
SENP6 confirm: confirmation of human SENP6 protease inhibitors; shares compounds with SENP7 inh; recombinant SENP6, Z-RLRGG-aminoluciferin luminescence; inhibition, % at 12.5 µM; 6,200 tested, 58% active; AID 488915
SENP7 confirm: human SENP7 inhibition, confirmed; shares compounds with SENP7 inh; recombinant SENP7, Z-RLRGG-aminoluciferin luminescence, 40 min; inhibition, % at 12.5 µM; 6,200 tested, 69% active; AID 488917
Casp3 select: caspase-3 inhibition (SENP selectivity assay). 6,200 tested, 60% active. inhibition, % at 12.5 µM. shares compounds with SENP7 inh. purified caspase-3, Z-DEVD-aminoluciferin luminescence, 60 min;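 active means mean inhibition above about 50%, limit read from the data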;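 further: plate controls were enzyme with DMSO for no effect and wells without caspase-3 for full effect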
Luc interf: counter-screen for SENP inhibitors: luminescence interference; shares compounds with SENP7 inh; Pre-incubated SENP8/Z-RLRGG-aminoluciferin, luciferase luminescence interference; inhibition, % at 12.5 µM; 6,200 tested, 39% active; AID 488919;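 active means mean inhibition above about 50% when retested at one dose, limit read from the data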;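 further: plate controls were DMSO wells with completed reaction for no effect and substrate without enzyme for full effect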
The depositor's hits bear a star; i = inactive; . = no result shown; ! = not confirmed by another sample.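 How the source made its calls, unless noted: active means mean inhibition above about 50% in the one-dose retest (limit read from the data); inactive means the rest.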

SMILES	SENP8 block-1	SENP7 inh	SENP6 block	SENP8 block-2	SENP1 FRET inh	SENP8 confirm	SENP6 confirm	SENP7 confirm	Casp3 select	Luc interf
O=C(O)c1ccc(N/N=C/c2cc3ccccc3nc2Cl)cc1	-103	6	39	10	-33	.	.	.	.	.
CSc1cccc(NC(=O)Nc2ccccc2C(N)=O)c1	-173	78*	77*	64*	2	6	64*	87*	63*	25
O=C(CN1C(=O)NC2(CCCc3ccccc32)C1=O)NCC(F)(F)F (stereo unspecified)	10	-4	8	6	2	.	.	.	.	.
CC(C(=O)O)N(c1ccccc1Cl)S(C)(=O)=O (stereo unspecified)	15	-2	-3	-5	-1	.	.	.	.	.
C[C@@H]1CN([C@H](C)CO)S(=O)(=O)c2ccc(Br)cc2O[C@H]1CN(C)C(=O)Nc1ccccc1	9	.	.	.	1	.	.	.	.	.
Cc1[nH]c(=O)sc1C(=O)NCc1ccc([N+](=O)[O-])cc1	8	.	.	.	3	.	.	.	.	.
CSc1ccc(/C=C/C(=O)c2ccc(NC(=O)C(C)C)cc2)cc1	-413	8	0	-8	9	.	.	.	.	.
O=C(N/N=C/c1ccncc1)c1cccc(N/N=C/c2ccncc2)c1	2	-1	0	-13	1	.	.	.	.	.
O=C(Cn1ncc(Cl)c(Cl)c1=O)c1ccc2c(c1)OCCO2	-3	23	56*	41	1	15	40	48	20	9
Cc1ccc(C(=O)C[n+]2cc(-c3ccc(C)cc3)n3c2CCCCC3)cc1	10	-14	14	-8	3	.	.	.	.	.
COc1ccc(C(C)(C)C)cc1NC(=O)CNc1cccc2ccccc12	-331	25	77*	48	-21	12	10	9	4	2
Cc1cc(N)n(-c2ccccn2)n1	33	7	2	-9	0	.	.	.	.	.
Cc1ccc(C(=O)Nc2cccnc2Cl)cc1Cl	13	3	25	4	2	.	.	.	.	.
Cc1ccsc1/C=C1\Oc2cc(OCC(=O)c3ccccc3)ccc2C1=O	-186	49	60*	41	-50	-24	-24	-7	26	-4
CCOc1cc(/C=C2\C(=O)N(c3ccc(C(N)=O)cc3)N=C2C)ccc1OC(=O)c1cccs1	66*	68*	63*	14	14	18	33	3	3	5
O=C(CSc1ccccc1C(=O)O)NCC1CCCCC1	-2	4	-26	-4	2	.	.	.	.	.
N/C(=N\OC(=O)c1ccc(Br)cc1)c1ccncc1	14	62*	58*	26	4	35	40	71*	68*	49
CCCCc1ccc(-c2ccc(Br)cc2)nc1	14	10	68*	58*	1	30	34	51*	46	40
CC(=O)Nc1cccc(NC(=O)c2cccc3cccnc23)c1	17	10	13	0	-1	.	.	.	.	.
COc1cccc(NC(=O)c2ccc(CN3CCOCC3)cc2)c1	8	39	50*	12	-2	27	21	57*	63*	34
CN(C(=O)C(Cl)Cl)C1CC2C=CC1C2 (stereo unspecified)	16	0	-83	-9	3	.	.	.	.	.
CCCc1cc(C(=O)Nc2cccc([N+](=O)[O-])c2)cs1	8	72*	87*	59*	0	9	73*	92*	45	56*
N/C(=N\OC(=O)CC1CCCCC1)c1ccc(Cl)cc1	-5	-1	3	-6	-2	.	.	.	.	.
CCOC(=O)N1CCN(C(=O)Nc2cccc3ccccc23)CC1	-310	18	52*	0	-1	7	8	9	4	5
CCOC(=O)c1ccc2nc(NC(=O)c3cccs3)sc2c1	-446	96*	56*	92*	0	-23	50	86*	51*	14
SMILES	SENP8 block-1	SENP7 inh	SENP6 block	SENP8 block-2	SENP1 FRET inh	SENP8 confirm	SENP6 confirm	SENP7 confirm	Casp3 select	Luc interf
CCOc1ccc2nc(NC(=O)Cc3cccs3)sc2c1	0	47	64*	26	1	57*	54*	80*	32	14
CC(=O)NC(C)(c1ccccc1)c1nc(-c2cncnc2)cs1 (stereo unspecified)	18	.	.	.	0	.	.	.	.	.
COc1ccc(-c2cc(-c3ccc(C)cc3)n[nH]2)c(O)c1	7	37	58*	33	1	49	42	72*	14	32
CCOc1ccc(NC(=O)Nc2c(C)n(C)n(-c3ccccc3)c2=O)cc1	18	-4	-49	0	0	.	.	.	.	.
Cc1cccc(NC(=O)COc2ccc3c(c2)CCC3)n1	12	51*	61*	29	0	56*	56*	84*	60*	46
Cc1occc1-c1nnc(SCC(=O)NC2CCC(C)CC2)o1 (stereo unspecified)	4	3	7	4	1	.	.	.	.	.
CC(=O)N1CCN(C(=O)c2ccc(NS(=O)(=O)c3ccc4[nH]c(=O)[nH]c4c3)cc2)CC1	3	-7	-3	-8	1	.	.	.	.	.
CCOC(=O)c1cnc(Nc2nc3ccccc3o2)nc1C	0	95*	84*	80*	1	74*	75*	99*	93*	34
O=C(Nc1ccc(F)cc1F)c1ccc2c(c1)OCCO2	3	89*	89*	78*	3	8	82*	98*	93*	56*
COc1cc(OC)cc(C(=O)OCC(=O)c2cc(C)n(CC3CCCO3)c2C)c1 (stereo unspecified)	0	22	68*	48	0	57*	49	79*	53*	3
O=C(c1cc(-c2ccccc2)on1)N1CCCCCC1	9	5	5	-2	0	.	.	.	.	.
O=C(CCN1C(=O)/C(=C/c2ccc3c(c2)OCO3)SC1=S)Nc1cccc(C(=O)O)c1	29	-16	9	0	-39	.	.	.	.	.
O=C(O)c1cccc(N/N=C/c2ccc(F)c(F)c2)c1	-19	2	101*	94*	0	99*	99*	102*	86*	98*
NC(=O)c1ccccc1NC(=O)Nc1ccc(F)c(Cl)c1	-416	96*	92*	92*	3	64*	88*	99*	90*	91*
